Calls of active or inactive are those of the source.
Legend:
[1] = Cytotoxicity against African green monkey BSC1 cells after 24 to 72 hrs by light microscopic analysis; type: cell-based, BSC-1; conditions: chlorocebus aethiops
Summary of the method: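 BSC-1 monkey kidney cells incubated with drug at 37 °C, dissolved in 10% Me₂SO in water. Cell destruction was scored by light microscopy at 24, 48 and 72 h. Toxicity was defined as cell death within 2 days. The maximal nontoxic concentration is the nontoxic level whose twofold increase causes toxicity.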

[2] = system: Human alphaherpesvirus 1; experiment: Antiviral activity against Herpes simplex virus 1 HF infected in African green monkey BSC1 cells assessed as inhibition of viral progeny production at 200 ug/ml after 20 to 24 hrs by plaque reduction assay relative to control; type: functional; conditions: Human alphaherpesvirus 1, HF, BSC-1
Summary of the method: (§1)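 BSC-1 monkey kidney monolayers in DMEM with 10% fetal bovine serum, infected with HSV-1 strain HF at 10 pfu/cell. Drug, in 10% Me2SO in water, added at infection at the highest noncytotoxic concentration. Cultures held 20–24 h at 37 °C, then sonicated. Progeny titred by plaque assay on BSC-1 (3 h adsorption, agar overlay, 72 h, gentian violet). Inhibition is plaque count with drug versus without.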

[3] = system: BSC-1; experiment: Inhibition of Herpes simplex virus 1 HF DNA polymerase-mediated DNA synthesis in African green monkey BSC1 cell nucleus after 60 mins by [3H]-TTP incorporation assay relative to control; type: cell-based; conditions: Human alphaherpesvirus 1
Summary of the method: (§2)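 Nuclei were taken from BSC-1 cells 20 h after HSV-1 infection by Dounce homogenization and low-speed spin. They were washed and incubated with drug for 60 min at 37 °C: 8 × 10⁶ nuclei, 80 mM K phosphate pH 7.4, 250 mM sucrose, 6 mM MgCl₂, 0.4 mM CaCl₂, 0.04 mM dATP/dGTP/dCTP, [³H]TTP, 1 mM ATP, PEP/pyruvate kinase, 5 mM EGTA. Read-out was TCA-precipitable radioactivity.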

[4] = system: Human alphaherpesvirus 1; experiment: Antiviral activity against Herpes simplex virus 1 HF infected in African green monkey BSC1 cells assessed as inhibition of viral progeny production at 50 ug/ml after 20 to 24 hrs by plaque reduction assay relative to control; type: functional; conditions: Human alphaherpesvirus 1, HF, BSC-1; summary of the method: as §1
[5] = system: BSC-1; experiment: Inhibition of Herpes simplex virus 1 HF DNA polymerase-mediated DNA synthesis in African green monkey BSC1 cell nucleus at 200 ug/ml after 60 mins by [3H]-TTP incorporation assay relative to control; type: cell-based; conditions: Human alphaherpesvirus 1; summary of the method: as §2
[6] = system: BSC-1; experiment: Inhibition of Herpes simplex virus 1 HF DNA polymerase-mediated DNA synthesis in African green monkey BSC1 cell nucleus at 400 ug/ml after 60 mins by [3H]-TTP incorporation assay relative to control; type: cell-based; conditions: Human alphaherpesvirus 1; summary of the method: as §2
[7] = system: BSC-1; experiment: Inhibition of Herpes simplex virus 1 HF DNA polymerase-mediated DNA synthesis in African green monkey BSC1 cell nucleus at 25 to 300 ug/ml after 60 mins by [3H]-TTP incorporation assay relative to control; type: cell-based; conditions: Human alphaherpesvirus 1; summary of the method: as §2
[8] = system: BSC-1; experiment: Inhibition of Herpes simplex virus 1 HF DNA polymerase-mediated DNA synthesis isolated from virus-infected African green monkey BSC1 cells at 25 to 400 ug/ml by [3H]-TTP incorporation assay; type: cell-free; conditions: Human alphaherpesvirus 1
Summary of the method: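 HSV DNA polymerase came from nuclear extracts of BSC-1 cells 12 h post-infection, via 70% ammonium sulfate precipitation and sucrose gradients. Assay: 250 mM KCl, 2 mM MgCl₂, 0.05 mM dGTP/dATP/dCTP, 0.01 mM TTP plus [³H]TTP, 500 µg/mL activated calf thymus DNA, 10 mM Tris-HCl pH 8.1, 0.5 µg/mL BSA. Inhibition relative to drug-free reactions.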

[9] = system: Human alphaherpesvirus 1; experiment: Antiviral activity against Herpes simplex virus 1 HF infected in African green monkey BSC1 cells assessed as inhibition of viral progeny production at 25 ug/ml after 20 to 24 hrs by plaque reduction assay relative to control; type: functional; conditions: Human alphaherpesvirus 1, HF, BSC-1; summary of the method: as §1

Structure (SMILES) | MNTC [1] [µg/mL] | inhibition at 200 µg/mL [2] [%] | inhibition of viral DNA synthesis (active/not active) [3] | inhibition at 50 µg/mL [4] [%] | inhibition [5] [%] | inhibition [6] | inhibition [7] | inhibition [8] | inhibition at 25 µg/mL [9] [%]
Cn1cc(NC(=O)c2cc(NC(=O)c3cc([N+](=O)[O-])cn3C)cn2C)cc1C(=O)NCCC(=N)N | > 200 | 86.5 | Active |  |  |  |  |  | 
Cn1cc(NC(=O)c2cc(NC(=O)c3cc([N+](=O)[O-])cn3C)cn2C)cc1C(=O)NCC(=N)N | 50 |  | inactive | 98.1 |  |  |  |  | 
Cn1cc(NC(=O)c2cc(NC(=O)c3cc(NC=O)cn3C)cn2C)cc1C(=O)NCCC#N | > 200 | 65.5 |  |  | 65 | Active |  |  | 
CC(CC#N)NC(=O)c1cc(NC(=O)c2cc(NC(=O)c3cc(NC=O)cn3C)cn2C)cn1C (stereo not drawn) | > 200 | 84.6 |  |  | < 42 | Active | Active |  | 
Cn1cc(NC=O)cc1C(=O)Nc1cc(C(=O)Nc2cc(C(=O)Nc3cccc(C(=N)N)c3)n(C)c2)n(C)c1 | > 200 | 97.1 |  |  | 65 | Active |  | Active | 
Cn1cc(NC(=O)c2cc(NC(=O)c3cc([N+](=O)[O-])cn3C)cn2C)cc1C(=O)Nc1ccc(C(=N)N)cc1 | > 200 | 94.8 | inactive |  |  |  |  |  | 
Cn1cc(NC(=O)c2cc(NC(=O)c3cc([N+](=O)[O-])cn3C)cn2C)cc1C(=O)Nc1cccc(C(=N)N)c1 | > 200 | 97.2 | inactive |  |  |  |  |  | 
CC(CC(=N)N)NC(=O)c1cc(NC(=O)c2cc(NC(=O)c3cc(NC=O)cn3C)cn2C)cn1C (stereo not drawn) | > 200 | 48 |  |  | 86 | Active |  |  | 
CC(CC(=N)N)NC(=O)c1cc(NC(=O)c2cc(NC(=O)c3cc([N+](=O)[O-])cn3C)cn2C)cn1C (stereo not drawn) | > 200 | 93.7 | Active |  |  |  |  |  | 
Cn1cc(NC(=O)c2cc(NC(=O)c3cc(NC=O)cn3C)cn2C)cc1C(=O)NCC(=N)N | > 200 | 61 |  |  | 65 | Active |  |  | 
Cn1cc(NC=O)cc1C(=O)Nc1cc(C(=O)Nc2cc(C(=O)Nc3ccccc3C(=N)N)n(C)c2)n(C)c1 | > 200 | 96.7 |  |  | 65 | Active |  |  | 
Cn1cc(NC(=O)c2cc([N+](=O)[O-])cn2C)cc1C(=O)Nc1cc(C(=O)Nc2ccccc2C(=N)N)n(C)c1 | > 200 | 96.9 | inactive |  |  |  |  |  | 
Cn1cc(NC(=O)c2cc(NC(=O)c3cc(NC=O)cn3C)cn2C)cc1C(=O)NCCC(=N)N | 25 |  |  |  | 95 | Active |  | Active | 99.7
Cn1cc(NC=O)cc1C(=O)Nc1cc(C(=O)Nc2cc(C(=O)Nc3ccc(C(=N)N)cc3)n(C)c2)n(C)c1 | > 200 | 76.4 |  |  | < 42 | Active |  |  | 

From ChEMBL document CHEMBL3244017, “Structure--activity relationships of pyrrole amidine antiviral antibiotics. 1. Modifications of the alkylamidine side chain” (J Med Chem, 1979)
